# E-selectin induc: induces E-selectin expression in human endothelial cells; P16581; HUVEC E-selectin immunofluorescence imaging; normalized: neutral wells 0, TNF-alpha wells 100; activation, % at 7.58 µM; 260,000 tested, 0.37% active;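 active = mean E-selectin-positive cell signal at least 10% of the positive control, reached in at least 60% of replicates, without over 20% cell loss; inconclusive = no rule given, readout overlaps actives, possibly toxicity-flagged; inactive = the rest, including those meeting only one limit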
# Target sequence (P16581 whole entry, looked up): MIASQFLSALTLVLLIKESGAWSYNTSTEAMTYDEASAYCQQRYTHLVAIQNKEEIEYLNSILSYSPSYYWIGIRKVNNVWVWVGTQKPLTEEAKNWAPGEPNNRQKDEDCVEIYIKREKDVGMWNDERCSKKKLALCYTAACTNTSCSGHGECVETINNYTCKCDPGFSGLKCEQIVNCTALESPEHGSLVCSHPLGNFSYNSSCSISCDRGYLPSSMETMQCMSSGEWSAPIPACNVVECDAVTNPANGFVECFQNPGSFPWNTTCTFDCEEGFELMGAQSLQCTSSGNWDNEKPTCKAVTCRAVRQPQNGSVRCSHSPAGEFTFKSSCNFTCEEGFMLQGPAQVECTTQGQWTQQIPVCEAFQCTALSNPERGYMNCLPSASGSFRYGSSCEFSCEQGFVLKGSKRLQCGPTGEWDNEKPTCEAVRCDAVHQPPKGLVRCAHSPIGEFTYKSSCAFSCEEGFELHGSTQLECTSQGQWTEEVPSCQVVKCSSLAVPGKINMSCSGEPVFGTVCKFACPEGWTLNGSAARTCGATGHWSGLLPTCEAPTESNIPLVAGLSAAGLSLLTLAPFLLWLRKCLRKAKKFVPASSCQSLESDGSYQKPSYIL
#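 System: HUVEC, human umbilical vein endothelial cells; quantity: 3,000 cells/well; buffer or medium: EGM-2 medium, gelatin-coated wells; dosing: single-point compound dose; detection: immunofluorescence imaging; evaluation: % PE-positive cells; benchmarks: TNF-alpha, DMSO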
# PglD DTNB: blocks C. jejuni PglD acetyltransferase activity; inhibition, % at 12.5 µM; purified PglD enzyme, DTNB colorimetric CoA detection; 360,000 tested, 0.098% active; in the data active = inhibition above about 16%, passing the limit was not always enough; inconclusive = no clear call, values can overlap the other calls
# XiGFP reactiv: reactivates the inactive X chromosome in mouse fibroblasts | activation, % at 7.58 µM | XiGFP mouse fibroblasts, % GFP-positive cells imaging, 3 d; cells co-treated with 5-aza-dC sensitizer; scaled so ellipticine positive control = 100% | 360,000 tested, 0.055% active;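 active = mean normalized replicate activation at least 10% and every replicate at or above 10%; inconclusive = only one of the two criteria met; inactive = mean below 10% and not all replicates reach 10%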;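 also: 0% = median of on-plate neutral control wells and 100% = ellipticine 6 µM median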
#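 System: XiGFP fibroblasts, SV40-immortalized. Medium: DMEM plus 5-aza-dC sensitizer. Doses: single point. Timing: 3 d treatment, 15 min room-temperature fixation. Control set: ellipticine 6 µM.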
# FGF22 binding: shifts melting point of recombinant human FGF22; recombinant FGF22 thermal shift, SYPRO orange fluorescence; percent of sucrose octasulfate shift, DMSO zero; AID 651658; 340,000 tested, 1.5% active; activity (Tm shift, normalised), % at 9.99 µM;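 active = mean Tm shift, scaled 0 neutral to 100 positive control, at about 1.3% or above, every replicate too, limit read from the data; inconclusive = no clear call, values can overlap the other calls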
# DENV2 CPE: DENV2-induced cell death inhibition. 350,000 tested, 1.7% active. DENV2-infected cells, cytopathic effect rescue, plate reader. CPE inhibition, % at 9.99 µM; in the data active = CPE inhibition above about 20%, passing the limit was not always enough; inconclusive = no clear call, values can overlap the other calls; tested in BHK-21 cells;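 also: 0% = median of neutral control wells and 100% = median of positive control wells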
# Statin myotox sup: suppressors of simvastatin-induced myotoxicity in C2C12 myotubes | ATP luminescence, 48 h; scaled: DMSO 0, geranylgeraniol control 100 | rescue of ATP level, % at 7.49 µM | 330,000 tested, 0.78% active;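 active = mean ATP rescue above about 67%, or every replicate alone reaching that limit, limit read from the data, passing the limit was not always enough; inconclusive = no clear call, values can overlap the other calls; inactive = mean under the limit and some replicate under it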;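 also: myotubes were challenged with 10 µM simvastatin during compound exposure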
# * hit, by the source's call; ? = inconclusive; / = not tested or not shown. Sampled rows, rich in hits. Any-hit rate of the full collection: about 3.3%.
SMILES,E-selectin induc,PglD DTNB,XiGFP reactiv,FGF22 binding,DENV2 CPE,Statin myotox sup
O=C1OC(c2cccs2)=N/C1=C/c1ccc(-c2cccc(C(=O)O)c2)o1,-2,/,0,9.4*,-1,/
CC(=O)c1ccc(NC2OC(CO)C(O)C(O)C2O)cc1 (stereo not given),/,4,/,/,/,/
CO[C@H]1CN(C)C(=O)c2cc(NC(C)=O)ccc2OC[C@@H](C)N(C(=O)CN(C)C)C[C@H]1C,0,4,0,0,3,11
Cc1ccc(CNC(=S)NC2CCC(C(C)(C)C)CC2)cc1 (stereo not given),-1,3,0,0,?,-4
Cn1nnc(NC(=O)CSc2nnnn2-c2ccc(F)cc2)n1,/,10,/,/,/,-18
Fc1ccc(F)c(C2=NNC(=Nc3ccccc3F)SC2)c1,/,-2,0,0,86*,/
Cc1ccc2cccc(S(=O)(=O)N3CCCc4ccccc43)c2n1,/,-2,1,43*,6,18
CN(C)CCNc1ncnc2c1cnn2-c1ccc(Cl)cc1,0,-1,0,0,40*,-11
CC(C)(C)c1csc(N/N=C/c2cccnc2)n1,0,-3,0,44*,3,/
Cc1noc(C)c1NC(=O)N(C)C[C@@H]1Oc2ccc(NC(=O)c3ccncc3)cc2C(=O)N([C@@H](C)CO)C[C@@H]1C,-5,0,0,0,5,-18
CC(=O)N(C)C[C@H]1Oc2c(cccc2N(C)C)C(=O)N(C)C[C@H]1C,/,/,0,/,/,/
CCCC(=O)Nc1ccc2c(c1)C(=O)N(C)[C@@H]1CC[C@@H](CC(=O)Nc3ccccc3)O[C@@H]1CO2,0,1,0,0,2,11
Cc1cc(C(=O)Nc2cccc3c2O[C@H](CN(C)Cc2ccc(C(=O)O)cc2)[C@H](C)CN([C@H](C)CO)C3=O)n(C)n1,0,2,-1,0,46*,-1
CCn1c(C)cc(C(=O)COC(=O)CNC(=O)c2ccco2)c1C,0,-5,0,0,61*,3
C[C@H]1CCCCO[C@@H](CN(C)C(=O)NC2CCCCC2)[C@@H](C)CN([C@@H](C)CO)C(=O)c2cc(NC(=O)Nc3cccc4ccccc34)ccc2O1,1,-5,0,-1,1,96*
CC(=O)N1CCN(C(=O)COc2ccccc2C(=O)Nc2ccccc2)CC1,0,-3,0,43*,1,2
Nc1[nH]c(C(=O)c2ccc(Br)cc2)c(-c2ccc(Br)cc2)c1C(=O)NCCc1c[nH]c2ccccc12,0,/,0,0,3,/
Cc1nn(-c2ccccc2)c(Cl)c1C(=O)Nc1nnc(C2CCCCC2)s1,/,1,/,/,/,/
CCSc1nc(C2CC2)cc(-c2cccs2)c1C#N,/,-3,/,/,/,26
Cc1ccc(NC(=O)CO/N=C(\N)c2ccccc2)cc1C,0,-2,0,43*,-17,95*
C[C@@H]1CCCCO[C@@H](CN(C)C(=O)Nc2ccc(C(F)(F)F)cc2)[C@@H](C)CN([C@H](C)CO)C(=O)c2cc(NC(=O)C3CCCCC3)ccc2O1,0,1,-1,0,27*,-42
CC[C@@]1(C(=O)OC)N[C@H](CN(C)C(=O)c2ccccc2)[C@@H]2C(=O)N(C)C(=O)[C@@H]21,0,-3,0,43*,-1,-2
COc1ccc(CNC(=O)c2ccc(N3CCCC3=O)cc2)cc1,/,4,/,0,5,7
CC(C)CC#Cc1ccc2c(c1)O[C@H](CN(C)Cc1cncnc1)[C@H](C)CN([C@@H](C)CO)S2(=O)=O,0,-2,0,-1,-4,-7
O=C(C[C@H]1CC[C@H]2[C@@H](COC[C@@H](O)CN2CC2CCCCC2)O1)NCC1CC1,0,3,0,0,27*,9
SMILES,E-selectin induc,PglD DTNB,XiGFP reactiv,FGF22 binding,DENV2 CPE,Statin myotox sup
O=C(Cc1ccncc1)NCC[C@@H]1CC[C@@H](NC(=O)C2CC2)[C@@H](CO)O1,-1,-1,0,0,8,1
O=C1NC(=O)C(Cc2ccccc2)(c2ccccc2)N1 (stereo not given),0,3,0,0,4,-6
CCCCSc1nc2c(c(=O)[nH]1)CCC2,/,0,/,0,-11,-10
CO[C@H]1CN(C)C(=O)c2cc(NC(=O)Nc3ccc(Cl)cc3)ccc2OC[C@H](C)N(C)C[C@H]1C,0,2,0,/,-4,-45
CCn1c2ccccc2c2cc(/C=N/NC(=O)c3ccc(O)cc3)ccc21,/,/,0,1,7,/
CCOC(=O)C1=C(C)NC(C)=C(C(=O)OCC)C1C(=O)OCC(=O)N1CCC(C)CC1,0,3,0,43*,-1,3
COc1ccc(CN(C)C[C@H]2OCCCC[C@H](C)Oc3ccc(NC(=O)Nc4cccc5ccccc45)cc3C(=O)N([C@H](C)CO)C[C@H]2C)cc1,0,-1,0,-1,-9,/
COc1cccc(OCCCCCCN2CCOCC2)c1,/,5,/,/,/,112*
C[C@@H]1CN([C@@H](C)CO)C(=O)Cc2cc(NC(=O)Nc3cccc4ccccc34)ccc2O[C@H]1CN(C)C(=O)NC1CCCCC1,-2,3,0,0,25*,32
C[C@H](CO)N1C[C@H](C)[C@H](CN(C)C(=O)CCCN(C)C)OCCCC[C@H](C)Oc2ccc(NC(=O)c3ccccc3)cc2C1=O,0,-1,-1,0,-15,12
COc1ccc(CN2[C@H](CO)[C@H]3c4ccccc4N(C(=O)Nc4ccc(F)cc4)C[C@H]32)cc1,0,-4,1,0,22*,-39
C[C@@H]1CCCCO[C@H](CN(C)C(=O)c2ccccc2)[C@@H](C)CN([C@H](C)CO)C(=O)c2cc(NC(=O)Nc3ccc(F)cc3)ccc2O1,0,4,0,0,32*,/
Cc1[nH]c2ccccc2c1N=Nc1ccccc1F,/,/,1,44*,12,/
O=C(c1ccccc1F)N1CC[C@@H]2[C@H]1c1cc(C#Cc3ccccc3)ccc1N[C@@H]2CO,1,-2,0,/,/,56
CCOc1ccc(N(CC(=O)Nc2ccc(OC)cc2)S(C)(=O)=O)cc1,/,-1,/,/,/,-8
COc1ccc(S(=O)(=O)Nc2ccc3c(c2)C(=O)N([C@@H](C)CO)C[C@H](C)[C@@H](CN(C)C)O3)cc1,-7,5,-1,0,13,-17
Cn1cccc1C(=O)C(=O)Nc1ccc(Cl)cc1,/,1,/,/,/,93*
COc1ccc(NC(=O)Cn2cnc3c(cnn3-c3ccc(C)c(C)c3)c2=O)c(OC)c1,/,2,/,/,/,-12
CN1C(=O)c2cc(NC(=O)c3ccc(C(F)(F)F)cc3)ccc2OC[C@H]2O[C@H](CC(=O)NC3Cc4ccccc4C3)CC[C@@H]21,0,-2,0,0,-4,-32
Cc1noc(C)c1S(=O)(=O)N(C)C[C@@H]1OCCCC[C@H](C)Oc2ccc(NC(=O)Nc3ccc(F)cc3)cc2C(=O)N([C@H](C)CO)C[C@H]1C,0,-4,0,0,-2,/
Cc1nn(CC(=O)NC2CC2)c(C)c1S(=O)(=O)N(C)C,0,-2,0,43*,3,-4
C[C@H](CO)N1C[C@H](C)[C@@H](CN(C)S(C)(=O)=O)Oc2ccc(NC(=O)c3ccncc3)cc2CC1=O,2,12,0,1,?,5
CC(C)NC(=O)N(C)C[C@H]1Oc2cc(C#CC(C)(C)O)ccc2S(=O)(=O)N([C@H](C)CO)C[C@@H]1C,1,1,-1,0,10,3
